From PubChem BioAssay come the findings set out here.

Molecules are shown by their SMILES. Activity calls are given as the source filed them.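 The calls were made as follows, unless noted: active = viability loss from added drug above about 55%, and viability with drug at most 40%, in both replicates (limit read from the data, passing the limit was not always enough); inconclusive = both conditions met in only one replicate; inactive = neither replicate meets both conditions.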

Assay [1] can be described thus: reducers of endogenous Her2 protein level, primary screen, SKBR3 breast tumor cells, AlphaScreen, ATP viability (AID 461;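 active = Her2 level under about 52% in both replicate screens, with viability over 70% of control, limit read from the data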;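 as to Her2 level: lower value means less Her2 protein in the cells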;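 as to viability: percent of carrier control wells set as 100% viability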). Particulars: 18-24 h, measured here: SKBR3 viability, ATP luminescence, at 10 µM. (In general: Bead proximity is the source of the signal in Alpha formats.)
Assay [2] deals with Receptor tyrosine-protein kinase erbB-2 (Homo sapiens) (UniProt P04626). Described as above. Particulars: 18-24 h, at 10 µM, stronger effect = lower value.
A short description of assay [3]: SK-BR-3 cell growth inhibitors, pilot screen, 24 h, human (AID 572;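 active = viability at or below 10% of carrier control in both of two separate runs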;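 also: compound exposure lasted between 18 and 24 h rather than exactly 24 h; 100% = carrier-treated control wells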). As to conditions: SK-BR-3 viability, CellTiter-Glo luminescence, at 10 µM, stronger effect = lower value. Background: Cellular ATP, detected with luciferase, serves as a proxy for viable cell number.
Assay [4] is described as follows: HUVEC growth inhibition – cell-based, human, primary screen (AID 575;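 active = viability at or below 30% in both replicate assays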;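 also: 100% = median of untreated cell wells with 0.1% DMSO on each plate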). Particulars: HUVEC proliferation, CellTiter-Glo luminescence, 72 h; at 10 µM; stronger effect = lower value. The essentials:
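Test system: primary human umbilical vein endothelial cells. Quantity: 1250 cells/well. Compound: single 10 µM dose, 0.1% DMSO, from 5x medium stock. Timing: 72 h treatment at 37 °C. Detection: ATP-based CellTiter-Glo luminescent read. Benchmarks: vehicle and MePR control wells. Format: 384-well plates coated with collagen.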

A short description of assay [5]: growth inhibitors of H69AR lung tumor, primary screen, human, duplicate replicates (AID 580;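 active = viability at or under a set limit in both replicates, limit being median viability minus 3 SD, cut at about 48% in these data, passing the limit was not always enough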;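 also: 100% = mean luminescence of untreated wells and 0% = no signal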). As to conditions: H69AR lung tumor cells viability, ATP luminescence, 72 h; at 10 µM; stronger effect = lower value.
Assay [6] in a line: reversal of MRP1-mediated doxorubicin resistance, pilot screen, H69AR cells, doxorubicin co-treatment (AID 601). Particulars: CellTiter-Glo, 72 h, at 10 µM; for differential viability (reversal): stronger effect = higher value.
Assay [7] in a line: 384-well plate pilot, post-Golgi transport modulator project, inhibition of yeast transport mutant growth (AID 636; in the data active = inhibition above about 31%). As to conditions: absorbance 615 nm, about 18 h, stronger effect = higher value.
The nature of assay [8]: growth suppression of yeast trafficking mutant, preliminary HTS, modulators of trafficking downstream of Golgi apparatus project, 1536-format plate, OD 615 nm (AID 637; in the data active = inhibition above about 30%). As to conditions: yeast transport mutant growth, absorbance 615 nm, 18 h; stronger effect = higher value.
Setting [9] is: H69AR cells + 2 uM doxorubicin, measured here: viability with 2 uM doxorubicin, stronger effect = lower value.
[10] abbreviates: H69AR cells, compound alone cytotoxicity.

A word on the viability: it is a read-out of living cells in per cent, often relative to untreated cells. One may read the inhibition as the relative decrease from the control value, in per cent.

Sequence of Receptor tyrosine-protein kinase erbB-2 (Homo sapiens) (P04626 whole entry, looked up): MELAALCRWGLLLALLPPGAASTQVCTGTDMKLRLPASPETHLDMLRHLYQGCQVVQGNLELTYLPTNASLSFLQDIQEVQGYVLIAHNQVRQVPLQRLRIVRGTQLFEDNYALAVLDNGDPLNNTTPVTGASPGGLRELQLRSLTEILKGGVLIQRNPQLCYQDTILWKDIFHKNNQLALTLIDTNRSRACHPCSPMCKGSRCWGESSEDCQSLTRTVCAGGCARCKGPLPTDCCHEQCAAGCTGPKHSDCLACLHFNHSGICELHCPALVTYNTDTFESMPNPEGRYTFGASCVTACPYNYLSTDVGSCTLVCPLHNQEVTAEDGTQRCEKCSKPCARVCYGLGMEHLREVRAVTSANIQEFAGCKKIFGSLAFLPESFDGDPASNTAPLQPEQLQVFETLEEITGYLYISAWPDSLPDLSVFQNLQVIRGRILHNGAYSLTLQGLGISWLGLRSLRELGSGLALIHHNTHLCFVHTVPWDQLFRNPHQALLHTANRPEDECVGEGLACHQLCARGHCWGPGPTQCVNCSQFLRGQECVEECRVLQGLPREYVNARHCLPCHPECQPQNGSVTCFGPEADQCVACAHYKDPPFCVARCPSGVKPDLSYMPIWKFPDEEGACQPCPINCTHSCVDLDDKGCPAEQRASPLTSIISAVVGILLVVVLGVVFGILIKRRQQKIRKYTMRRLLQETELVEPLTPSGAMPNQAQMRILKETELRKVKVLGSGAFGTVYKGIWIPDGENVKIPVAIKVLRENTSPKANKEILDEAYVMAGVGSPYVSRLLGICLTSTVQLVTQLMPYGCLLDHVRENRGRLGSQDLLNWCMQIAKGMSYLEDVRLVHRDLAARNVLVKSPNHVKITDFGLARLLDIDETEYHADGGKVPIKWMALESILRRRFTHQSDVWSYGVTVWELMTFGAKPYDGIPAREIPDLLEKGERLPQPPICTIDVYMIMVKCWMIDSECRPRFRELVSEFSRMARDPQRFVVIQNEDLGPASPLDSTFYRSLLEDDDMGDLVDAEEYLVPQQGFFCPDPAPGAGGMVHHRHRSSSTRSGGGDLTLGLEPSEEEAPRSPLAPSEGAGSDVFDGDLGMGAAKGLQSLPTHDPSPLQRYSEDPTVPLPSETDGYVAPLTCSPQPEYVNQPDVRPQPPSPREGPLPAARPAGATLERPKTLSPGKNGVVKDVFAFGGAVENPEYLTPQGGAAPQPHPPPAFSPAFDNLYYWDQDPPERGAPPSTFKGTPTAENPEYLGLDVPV

Consider `CCOC(=O)N1CCN(S(=O)(=O)c2cc(Cl)c(OC)cc2Cl)CC1`, for which the viability in assay [1] was 85%; in assay [3], 85% (inactive); in assay [4] it was 108% (inactive); in assay [5], 91.1% (inactive); in assay [6] (setting [9]) it was 91.3%; in assay [6] (setting [10]), 91.1%. Moreover, the Her2 level in assay [2] was 102% (inactive). In assay [6] (H69AR cells + 2 uM doxorubicin), the differential viability (reversal) was -0.21% (inactive). Further, the inhibition is -2.24% (inactive) in assay [7] and -4.92% (inactive) in assay [8].

Turning to `O=C(Nc1nccs1)c1ccc(COc2ccccc2Br)o1`, the viability in assay [1] is 118%; in assay [3], 118% (inactive); in assay [4], 50.3% (inactive); in assay [5], 80.9% (inactive); in assay [6] (setting [9]) it was 83.7%; in assay [6] (setting [10]), 80.9%. For the same molecule, the Her2 level in assay [2] was 91.5% (inactive). In assay [6] (H69AR cells + 2 uM doxorubicin), the differential viability (reversal) is -2.83% (inactive). Further, the inhibition is -2.27% (inactive) in assay [7] and -7.26% (inactive) in assay [8].

As for `COc1ccc(OC(C)C(=O)N2CC(C)OC(C)C2)cc1` (stereo not given), the viability in assay [1] is 100%; in assay [3] it was 100% (inactive); in assay [4], 97.3% (inactive); in assay [5], 100% (inactive); in assay [6] (setting [9]), 101%; in assay [6] (setting [10]), 100%. Further, the Her2 level in assay [2] is 102% (inactive). In addition, the differential viability (reversal) in assay [6] (H69AR cells + 2 uM doxorubicin) was -1.02% (inactive). The inhibition in assay [7] is -5% (inactive); in assay [8] it was 0.16% (inactive).

For `O=C(CCSc1nc(-c2ccco2)cc(C(F)(F)F)n1)Nc1ccc2c(c1)OCO2`, the viability was 83% in assay [1]; 83% (inactive) in assay [3]; 56.3% (inactive) in assay [4]; 78.4% (inactive) in assay [5]; 88.5% in assay [6] (setting [9]); 78.4% in assay [6] (setting [10]). Also, the Her2 level in assay [2] was 94.5% (inactive). For the same molecule, the differential viability (reversal) in assay [6] (H69AR cells + 2 uM doxorubicin) is -10.1% (inactive). Besides, the inhibition in assay [7] was -7.47% (inactive); in assay [8] it was 3.81% (inactive).

Regarding `COCC(=O)N(Cc1nc2ccccc2c(=O)[nH]1)Cc1cccs1`, the viability is 103% in assay [1]; 103% (inactive) in assay [3]; 93.3% (inactive) in assay [4]; 98.8% (inactive) in assay [5]; 101% in assay [6] (setting [9]); 98.8% in assay [6] (setting [10]). Moreover, the Her2 level in assay [2] was 100% (inactive). In addition, the differential viability (reversal) in assay [6] (H69AR cells + 2 uM doxorubicin) was -2.5% (inactive). Further, the inhibition in assay [7] is -3.07% (inactive); in assay [8], -0.65% (inactive).

With `COCCn1nnnc1CN(CCCN1CCOCC1)Cc1cc2c(C)ccc(C)c2[nH]c1=O`, the viability in assay [1] was 85%; in assay [3], 85% (inactive); in assay [4] it was 98.5% (inactive); in assay [5], 68.7% (inactive); in assay [6] (setting [9]), 74.1%; in assay [6] (setting [10]), 68.7%. Further, in assay [2], the Her2 level was 124% (inactive). For the same molecule, the differential viability (reversal) in assay [6] (H69AR cells + 2 uM doxorubicin) is -5.44% (inactive). The inhibition in assay [7] is 4.55% (inactive); in assay [8], -7.33% (inactive).

For `CCC(=O)N1CCN(CCN=CC2=C(O)CC(C)(C)CC2=O)CC1`, the viability in assay [1] is 90.5%; in assay [3], 90.5% (inactive); in assay [4] it was 79.6% (inactive); in assay [5] it was 107% (inactive); in assay [6] (setting [9]), 95.2%; in assay [6] (setting [10]), 107%. The Her2 level in assay [2] is 93.5% (inactive). Further, the differential viability (reversal) in assay [6] (H69AR cells + 2 uM doxorubicin) is 11.3% (inactive). For the same molecule, the figures for the inhibition in assay [7] and in assay [8] were -1.6% (inactive) and -6.77% (inactive), respectively.

On to `COCc1ccccc1Cn1cnc2c1c(=O)n(C)c(=O)n2C`, for which the viability in assay [1] is 99%; in assay [3], 99% (inactive); in assay [4], 85.8% (inactive); in assay [5], 101% (inactive); in assay [6] (setting [9]), 92.7%; in assay [6] (setting [10]), 101%. In addition, the Her2 level in assay [2] is 77.5% (inactive). In addition, the differential viability (reversal) in assay [6] (H69AR cells + 2 uM doxorubicin) was 8.8% (inactive). The inhibition in assay [7] is -5% (inactive); in assay [8] it was 0.49% (inactive).

As to `CCCCn1nnnc1SCC(=O)N1CCN(C(=O)c2ccco2)CC1`, the viability was 116% in assay [1]; 116% (inactive) in assay [3]; 111% (inactive) in assay [4]; 93.6% (inactive) in assay [5]; 86.3% in assay [6] (setting [9]); 93.6% in assay [6] (setting [10]). For the same molecule, in assay [2], the Her2 level is 100% (inactive). Further, the differential viability (reversal) in assay [6] (H69AR cells + 2 uM doxorubicin) was 7.26% (inactive). Further, the figures for the inhibition in assay [7] and in assay [8] were -6.71% (inactive) and 1.75% (inactive), respectively.

As for `O=C(O)CCc1ccc(-c2ccc(Br)cc2)n1CC(=O)O`, the viability in assay [1] was 102%; in assay [3], 102% (inactive); in assay [4], 91.9% (inactive); in assay [5], 101% (inactive); in assay [6] (setting [9]) it was 98%; in assay [6] (setting [10]) it was 101%. Besides, the Her2 level in assay [2] is 102% (inactive). Moreover, in assay [6] (H69AR cells + 2 uM doxorubicin), the differential viability (reversal) was 2.92% (inactive). Further, the inhibition in assay [7] is -0.51% (inactive); in assay [8] it was -3.67% (inactive).

In the case of `CCCC(=O)Nc1ccc2oc(-c3cccnc3)nc2c1`, the viability in assay [1] is 109%; in assay [3] it was 109% (inactive); in assay [4] it was 93.6% (inactive); in assay [5], 88.5% (inactive); in assay [6] (setting [9]), 96%; in assay [6] (setting [10]), 88.5%. Further, the Her2 level in assay [2] was 94% (inactive). For the same molecule, the differential viability (reversal) in assay [6] (H69AR cells + 2 uM doxorubicin) is -7.42% (inactive). Besides, the inhibition was -4% (inactive) in assay [7] and 10% (inactive) in assay [8].

In the case of `CC(=O)N1CCc2cc(S(=O)(=O)NC(CC(C)C)C(=O)N3CCn4c3nc3ccccc34)ccc21` (stereo not given), the viability in assay [1] was 88.5%; in assay [3], 88.5% (inactive); in assay [4] it was 92% (inactive); in assay [5] it was 97.6% (inactive); in assay [6] (setting [9]), 101%; in assay [6] (setting [10]), 97.6%. Further, in assay [2], the Her2 level was 87.5% (inactive). Moreover, the differential viability (reversal) in assay [6] (H69AR cells + 2 uM doxorubicin) is -3.44% (inactive). Further, the inhibition was -4.4% (inactive) in assay [7] and 1.8% (inactive) in assay [8].

On to `Cc1cc(C)cc(NC(=O)N2CCC(c3nc4ccccc4o3)CC2)c1`, for which the viability in assay [1] is 90.5%; in assay [3], 90.5% (inactive); in assay [4], 88.9% (inactive); in assay [5], 94.9% (inactive); in assay [6] (setting [9]) it was 93.2%; in assay [6] (setting [10]) it was 94.9%. Also, in assay [2], the Her2 level is 99% (inactive). In addition, the differential viability (reversal) in assay [6] (H69AR cells + 2 uM doxorubicin) was 1.69% (inactive). Moreover, the inhibition in assay [7] is -4.8% (inactive); in assay [8], 1.8% (inactive).

For `COc1cc2c(c(OC)c1)C(c1ccncc1)CC(=O)N2` (stereo not given), the viability in assay [1] was 89%; in assay [3], 89% (inactive); in assay [4], 91.7% (inactive); in assay [5] it was 111% (inactive); in assay [6] (setting [9]) it was 89.8%; in assay [6] (setting [10]) it was 111%. In addition, in assay [2], the Her2 level was 96.5% (inactive). Further, the differential viability (reversal) in assay [6] (H69AR cells + 2 uM doxorubicin) was 21.4% (inactive). The inhibition was 1.73% (inactive) in assay [7] and -5.57% (inactive) in assay [8].
